{"source": "ChEMBL document CHEMBL4138078", "about": "“Structure-based virtual screening and optimization of modulators targeting Hsp90-Cdc37 interaction” (Eur J Med Chem, 2017)", "key": {"MCF7": {"tested_on": "MCF7", "assay": "Antiproliferative activity against human MCF7 cells at 10 uM after 72 hrs by MTT assay relative to control", "type": "functional"}, "Homo sapiens [1]": {"organism": "Homo sapiens", "assay": "Inhibition of full length His-tagged HSP90/GST-tagged Cdc37 (unknown origin) interaction at 100 uM after 1 hr by HTRF assay relative to control", "procedure,_shortened": "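HTRF assay using His-tagged full-length Hsp90 and GST-tagged Cdc37 M, each 250 nM final, in PBS with an extra 400 mM KF, pH 7.4. Compound incubated 1 h at 37 °C. Anti-GST-Cryptate and anti-6His-XL665 then added, 0.5 h at 37 °C. Ex 320 nm; ratio = (665/620 nm) × 10000. No-compound negative control and reagent-only blank.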"}, "Homo sapiens [2]": {"organism": "Homo sapiens", "assay": "Inhibition of HSP90/Cdc37 protein-protein interaction in human SKBR3 cells assessed as decrease in Akt level after 24 hrs by Western blot analysis", "type": "cell-based", "procedure,_shortened": "(§1)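 SKBR-3 cells treated with compound at 1, 10 and 50 μM for 24 h. After a PBS rinse and trypsinisation, cells lysed in Tris-HCl pH 7.5 buffer with NaCl, EDTA, NP-40, PMSF, NaF and DTT; lysate spun 12000 rpm, 10 min, 4 °C. Protein by BCA, equal loads on SDS-PAGE. Probed for Hsp90, Akt, Cdk4, β-actin; DyLight 800 secondary, infrared imaging.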"}, "SK-BR-3 [3]": {"tested_on": "SK-BR-3", "assay": "Effect on HSP90 level in human SKBR3 cells at 1 to 50 uM after 24 hrs by Western blot analysis", "type": "functional, cell-based", "procedure,_shortened": "as §1"}, "A549": {"tested_on": "A549", "assay": "Antiproliferative activity against human A549 cells at 10 uM after 72 hrs by MTT assay relative to control", "type": "functional"}, "Homo sapiens [4]": {"organism": "Homo sapiens", "assay": "Inhibition of HSP90/Cdc37 protein-protein interaction in human SKBR3 cells assessed as decrease in CDK4 level after 24 hrs by Western blot analysis", "type": "cell-based", "procedure,_shortened": "as §1"}, "SK-BR-3 [5]": {"tested_on": "SK-BR-3", "assay": "Antiproliferative activity against human SKBR3 cells at 10 uM after 72 hrs by MTT assay relative to control", "type": "functional"}, "Homo sapiens [6]": {"organism": "Homo sapiens", "assay": "Inhibition of full length His-tagged HSP90/GST-tagged Cdc37 (unknown origin) interaction at 10 uM after 1 hr by HTRF assay relative to control"}, "Homo sapiens [7]": {"organism": "Homo sapiens", "assay": "Inhibition of N-terminal GST-tagged HSP90/Cdc37 (unknown origin) interaction expressed in Escherichia coli at 20 uM preincubated with Cdc37 for 1 hr followed by addition to HSP90 by GST-pull down assay", "procedure,_shortened": "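Pull-down with 10 μg GST-Hsp90 N-terminal domain immobilised as bait on glutathione resin spin columns. Compound incubated with Cdc37 for 1 h at 37 °C, then added to the columns. Loading buffer 25 mM Tris, 0.15 M NaCl, pH 7.2; elution with extra 10 mM reduced glutathione; spins 1 min at 1,000 × g, 4 °C. Eluate analysed by SDS-PAGE and anti-GST/anti-His western blot.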"}}, "note": "Active and inactive are the calls of the source. The rule behind the calls is not given here."}
{"compound": "CC1=C(O)C(=O)C=C2C1=CC=C1[C@@]2(C)CC[C@@]2(C)[C@@H]3C[C@](C)(C(=O)O)CC[C@]3(C)CC[C@]12C", "note": "[CELASTROL]", "values": [{"measurement": "Activity", "setting": "MCF7", "value": 98.62, "unit": "%"}, {"measurement": "inhibition", "setting": "Homo sapiens [1]", "value": 92.3, "unit": "%"}, {"measurement": "inhibition", "setting": "Homo sapiens [2]", "value": "Dose-dependent effect"}, {"measurement": "Activity", "setting": "SK-BR-3 [3]", "value": "inactive"}, {"measurement": "Activity", "setting": "A549", "value": 95.43, "unit": "%"}, {"measurement": "inhibition", "setting": "Homo sapiens [4]", "value": "Dose-dependent effect"}, {"measurement": "Activity", "setting": "SK-BR-3 [5]", "value": 97.62, "unit": "%"}, {"measurement": "inhibition", "setting": "Homo sapiens [6]", "value": 79.3, "unit": "%"}, {"measurement": "inhibition", "setting": "Homo sapiens [7]", "value": "Active"}]}
